Drawing on ChEMBL document CHEMBL4014341, “Discovery of a Human Neuromedin U Receptor 1-Selective Hexapeptide Agonist with Enhanced Serum Stability” (J Med Chem, 2017), this text covers Activity for 11 molecules.

Activity calls are given as the source filed them. No cut-off for these calls is given here. Square brackets hold non-standard residues; d marks the D form. Peptide text beside a SMILES is read from it. * marks the point of attachment. Phe(4-NO2) = N[C@@H](Cc1ccc([N+](=O)[O-])cc1)C(=O)O; Phe(4-CF3) = N[C@@H](Cc1ccc(C(F)(F)F)cc1)C(=O)O; Bpa = N[C@@H](Cc1ccc(C(=O)c2ccccc2)cc1)C(=O)O; Bip = N[C@@H](Cc1ccc(-c2ccccc2)cc1)C(=O)O; Phe(4-Br) = N[C@@H](Cc1ccc(Br)cc1)C(=O)O; Phe(4-CN) = N#Cc1ccc(C[C@H](N)C(=O)O)cc1; Phe(4-Cl) = N[C@@H](Cc1ccc(Cl)cc1)C(=O)O; 1Nal = N[C@@H](Cc1cccc2ccccc12)C(=O)O; Phe(2-F) = N[C@@H](Cc1ccccc1F)C(=O)O; Bta = N[C@@H](Cc1csc2ccccc12)C(=O)O; Acetyl(2-thienyl) = O=C(Cc1cccs1)*

Holding throughout (format): functional, cell-based
Test [1] concerns the target Neuromedin-U receptor 2 (Homo sapiens) (UniProt Q9GZQ4). Put plainly: Agonist activity at human NMUR2 expressed in CHO cells assessed as induction of Ca2+ flux at 10 nM after 18 hrs by Fluo-4 AM dye based FLIPR assay relative to NMU. The method, boiled down:
(§1)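 Human NMUR1 or NMUR2 stably expressed in CHO cells was assayed by Fluo-4 AM (4 μM, 40 min) FLIPR calcium flux, with cells seeded 18 h before. Peptides were tested at single concentrations of 0.1, 10 or 100 nM. Maximal response is expressed as % of hNMU at 1000 nM (=100%).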
For orientation: Calcium assays in cells follow changes in intracellular calcium, usually with a dye or a luminescent sensor.

In test [2] the target is T1, Neuromedin-U receptor 1 (Homo sapiens) (UniProt Q9HB89).
T1 sequence (whole entry): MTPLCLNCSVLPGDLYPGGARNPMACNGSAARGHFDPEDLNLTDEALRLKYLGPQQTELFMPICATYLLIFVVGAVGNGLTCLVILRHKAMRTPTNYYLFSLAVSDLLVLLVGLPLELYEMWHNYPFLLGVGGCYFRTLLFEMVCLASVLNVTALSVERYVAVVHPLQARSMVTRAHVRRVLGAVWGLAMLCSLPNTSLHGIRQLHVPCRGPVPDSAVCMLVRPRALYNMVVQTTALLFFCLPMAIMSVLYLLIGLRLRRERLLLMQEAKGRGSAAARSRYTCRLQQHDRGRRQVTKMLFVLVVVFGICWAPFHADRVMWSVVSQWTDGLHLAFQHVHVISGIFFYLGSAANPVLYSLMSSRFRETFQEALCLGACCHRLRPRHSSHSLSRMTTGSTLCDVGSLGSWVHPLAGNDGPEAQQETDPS
Put plainly: Agonist activity at human NMUR1 expressed in CHO cells assessed as induction of Ca2+ flux at 0.1 to 10 nM after 18 hrs by Fluo-4 AM dye based FLIPR assay relative to NMU. The method, boiled down:
as §1

The target in test [3] is T1, Neuromedin-U receptor 1 (Homo sapiens). Put plainly: Agonist activity at human NMUR1 expressed in CHO cells assessed as induction of Ca2+ flux at 0.1 nM after 18 hrs by Fluo-4 AM dye based FLIPR assay relative to NMU. An outline of the steps: as §1
Test [4] deals with Neuromedin-U receptor 2 (Homo sapiens) (UniProt Q9GZQ4). Put plainly: Agonist activity at human NMUR2 expressed in CHO cells assessed as induction of Ca2+ flux at 0.1 to 10 nM after 18 hrs by Fluo-4 AM dye based FLIPR assay relative to NMU. An outline of the steps:
as §1

Sequence of Neuromedin-U receptor 2 (Homo sapiens) (Q9GZQ4 whole entry): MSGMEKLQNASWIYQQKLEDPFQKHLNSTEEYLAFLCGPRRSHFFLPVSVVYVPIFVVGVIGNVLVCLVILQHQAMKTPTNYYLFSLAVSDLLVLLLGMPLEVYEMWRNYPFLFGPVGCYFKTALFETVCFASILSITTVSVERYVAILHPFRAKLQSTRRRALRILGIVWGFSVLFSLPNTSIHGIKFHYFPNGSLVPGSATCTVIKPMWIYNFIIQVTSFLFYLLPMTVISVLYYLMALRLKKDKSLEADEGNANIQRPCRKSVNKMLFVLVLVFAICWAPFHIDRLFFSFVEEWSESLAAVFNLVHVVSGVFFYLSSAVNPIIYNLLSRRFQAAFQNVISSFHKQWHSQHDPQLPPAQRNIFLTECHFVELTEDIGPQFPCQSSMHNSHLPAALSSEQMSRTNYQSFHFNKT

In the case of `N=C(N)NCCC[C@H](NC(=O)[C@@H]1CCCN1C(=O)[C@H](CCCNC(=N)N)NC(=O)[C@H](Cc1ccc([N+](=O)[O-])cc1)NC(=O)[C@H](Cc1c[nH]c2ccccc12)NC(=O)Cc1cccs1)C(=O)N[C@@H](CC(N)=O)C(N)=O` ({Acetyl(2-thienyl)}-W[Phe(4-NO2)]RPRN-NH2), the result in test [1] was inactive.
As to `N=C(N)NCCC[C@H](NC(=O)[C@@H]1CCCN1C(=O)[C@H](CCCNC(=N)N)NC(=O)[C@H](Cc1csc2ccccc12)NC(=O)[C@H](Cc1c[nH]c2ccccc12)NC(=O)Cc1cccs1)C(=O)N[C@@H](CC(N)=O)C(N)=O` ({Acetyl(2-thienyl)}-W[Bta]RPRN-NH2), in test [2], the outcome was Active.
Take `COc1ccc(C[C@H](NC(=O)[C@H](Cc2c[nH]c3ccccc23)NC(=O)Cc2cccs2)C(=O)N[C@@H](CCCNC(=N)N)C(=O)N2CCC[C@H]2C(=O)N[C@@H](CCCNC(=N)N)C(=O)N[C@@H](CC(N)=O)C(N)=O)cc1` ({Acetyl(2-thienyl)}-WY(Me)RPRN-NH2): the outcome in test [1] was inactive.
Same read-out and setting: the result for `N#Cc1ccc(C[C@H](NC(=O)[C@H](Cc2c[nH]c3ccccc23)NC(=O)Cc2cccs2)C(=O)N[C@@H](CCCNC(=N)N)C(=O)N2CCC[C@H]2C(=O)N[C@@H](CCCNC(=N)N)C(=O)N[C@@H](CC(N)=O)C(N)=O)cc1` ({Acetyl(2-thienyl)}-W[Phe(4-CN)]RPRN-NH2) reads “inactive”; that for `N=C(N)NCCC[C@H](NC(=O)[C@@H]1CCCN1C(=O)[C@H](CCCNC(=N)N)NC(=O)[C@H](Cc1ccc(Br)cc1)NC(=O)[C@H](Cc1c[nH]c2ccccc12)NC(=O)Cc1cccs1)C(=O)N[C@@H](CC(N)=O)C(N)=O` ({Acetyl(2-thienyl)}-W[Phe(4-Br)]RPRN-NH2), “inactive”.
For `N=C(N)NCCC[C@H](NC(=O)[C@@H]1CCCN1C(=O)[C@H](CCCNC(=N)N)NC(=O)[C@H](Cc1ccc(-c2ccccc2)cc1)NC(=O)[C@H](Cc1c[nH]c2ccccc12)NC(=O)Cc1cccs1)C(=O)N[C@@H](CC(N)=O)C(N)=O` ({Acetyl(2-thienyl)}-W[Bip]RPRN-NH2), in test [3], the result was Active. Besides, in test [1], the result was inactive.
As for `N=C(N)NCCC[C@H](NC(=O)[C@@H]1CCCN1C(=O)[C@H](CCCNC(=N)N)NC(=O)[C@H](Cc1ccccc1F)NC(=O)[C@H](Cc1c[nH]c2ccccc12)NC(=O)Cc1cccs1)C(=O)N[C@@H](CC(N)=O)C(N)=O` ({Acetyl(2-thienyl)}-W[Phe(2-F)]RPRN-NH2), the outcome in test [2] and in test [4] was Active.
As for `N=C(N)NCCC[C@H](NC(=O)[C@@H]1CCCN1C(=O)[C@H](CCCNC(=N)N)NC(=O)[C@H](Cc1cccc2ccccc12)NC(=O)[C@H](Cc1c[nH]c2ccccc12)NC(=O)Cc1cccs1)C(=O)N[C@@H](CC(N)=O)C(N)=O` ({Acetyl(2-thienyl)}-W[1Nal]RPRN-NH2), in test [1], the result was inactive.
In the case of `N=C(N)NCCC[C@H](NC(=O)[C@@H]1CCCN1C(=O)[C@H](CCCNC(=N)N)NC(=O)[C@H](Cc1ccc(Cl)cc1)NC(=O)[C@H](Cc1c[nH]c2ccccc12)NC(=O)Cc1cccs1)C(=O)N[C@@H](CC(N)=O)C(N)=O` ({Acetyl(2-thienyl)}-W[Phe(4-Cl)]RPRN-NH2), the outcome in test [1] was Active.
Turning to `N=C(N)NCCC[C@H](NC(=O)[C@@H]1CCCN1C(=O)[C@H](CCCNC(=N)N)NC(=O)[C@H](Cc1ccc(C(F)(F)F)cc1)NC(=O)[C@H](Cc1c[nH]c2ccccc12)NC(=O)Cc1cccs1)C(=O)N[C@@H](CC(N)=O)C(N)=O` ({Acetyl(2-thienyl)}-W[Phe(4-CF3)]RPRN-NH2), the result in test [3] was Active. In addition, the outcome in test [1] was inactive.
For the molecule `N=C(N)NCCC[C@H](NC(=O)[C@@H]1CCCN1C(=O)[C@H](CCCNC(=N)N)NC(=O)[C@H](Cc1ccc(C(=O)c2ccccc2)cc1)NC(=O)[C@H](Cc1c[nH]c2ccccc12)NC(=O)Cc1cccs1)C(=O)N[C@@H](CC(N)=O)C(N)=O` ({Acetyl(2-thienyl)}-W[Bpa]RPRN-NH2), the result in test [3] was Active. The result in test [1] was inactive.
